# Measured values taken from ChEMBL document CHEMBL1140861, “Short antisense oligonucleotides with novel 2'-4' conformationaly restricted nucleoside analogues show improved potency without increased toxicity in animals” (J Med Chem, 2009).
# pIC50: −log10 of the molar value. Calls of active or inactive are those of the source. No cut-off for these calls is given here.
# Assays:
# [1] = test system: Mus musculus; assay: Toxicity in BALB/c mouse assessed as increase in liver weight at 15 mg/kg, ip administered twice a week for 3 weeks measured after 72 hrs of last dose; type: organism-based; design: dose 15 mg/kg, route intraperitoneal; conditions: in vivo
# Method in brief: (§1)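 Male Balb/c mice, 6 weeks old, dosed ip twice weekly for 3 weeks at 0.5, 1.5, 4.7 and 15 mg/kg (two ASOs) or 0.7, 2.3, 7.2 and 23 mg/kg (MOE control); sacrificed 72 h after last dose; ALT, liver PTEN mRNA, liver and spleen weights and body weight gain assessed; ED50 derived; errors as sd.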
# [2] = test system: Mus musculus; assay: Toxicity in BALB/c mouse assessed as increase in spleen weight at 4.7 mg/kg, ip administered twice a week for 3 weeks measured after 72 hrs of last dose; type: organism-based; design: dose 4.7 mg/kg, route intraperitoneal; conditions: in vivo; method in brief: as §1
# [3] = test system: Mus musculus; assay: Toxicity in BALB/c mouse assessed as increase in spleen weight at 0.5 mg/kg, ip administered twice a week for 3 weeks measured after 72 hrs of last dose; type: organism-based; design: dose 0.5 mg/kg, route intraperitoneal; conditions: in vivo; method in brief: as §1
# [4] = test system: Mus musculus; assay: Reduction of PTEN mRNA level in BALB/c mouse liver at 32 mg/kg, ip after 72 hrs; type: functional, organism-based; design: dose 32 mg/kg
# Method in brief: (§2)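 Balb/c mice, 6 weeks old, n = 4 per dose group, single ip doses of 32, 66 or 100 mg/kg; killed 72 h after administration; serum ALT and liver PTEN mRNA quantified after sacrifice; errors as sd.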
# [5] = test system: Mus musculus; assay: Reduction of PTEN mRNA level in BALB/c mouse liver at 100 mg/kg, ip after 72 hrs; type: functional; method in brief: as §2
# [6] = test system: Mus musculus; assay: Toxicity in BALB/c mouse assessed as reduction in body weight at 15 mg/kg, ip administered twice a week for 3 weeks measured after 72 hrs of last dose; type: organism-based; design: dose 15 mg/kg, route intraperitoneal; conditions: in vivo; method in brief: as §1
# [7] = test system: Mus musculus; assay: Toxicity in BALB/c mouse assessed as increase in liver weight at 0.5 mg/kg, ip administered twice a week for 3 weeks measured after 72 hrs of last dose; type: organism-based; design: dose 0.5 mg/kg, route intraperitoneal; conditions: in vivo; method in brief: as §1
# [8] = test system: Mus musculus; assay: Toxicity in BALB/c mouse assessed as increase in liver weight at 4.7 mg/kg, ip administered twice a week for 3 weeks measured after 72 hrs of last dose; type: organism-based; design: dose 4.7 mg/kg, route intraperitoneal; conditions: in vivo; method in brief: as §1
# [9] = test system: Mus musculus; assay: Reduction of PTEN mRNA expression in ip dosed BALB/c mouse administered twice a week for 3 weeks assessed as antisense oligonucleotide level in liver measured after 72 hrs of last dose; type: functional, organism-based
# [10] = test system: Mus musculus; assay: Reduction of PTEN level in ip dosed BALB/c mouse liver at 37 mg/kg by Western blot analysis; type: functional, organism-based; design: dose 37 mg/kg
# [11] = organism: Mus musculus; assay: Binding affinity to mouse PTEN mRNA assessed as melting temperature
# Method in brief: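 Tm of ASO–RNA duplex, i.e. melting temperature of the ASO hybridised to its complementary RNA.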
# [12] = test system: Mus musculus; assay: Hepatotoxicity in BALB/c mouse assessed as increase in liver ALT level at 1.5 mg/kg, ip administered twice a week for 3 weeks measured after 72 hrs of last dose; type: toxicity, organism-based; design: dose 1.5 mg/kg, route intraperitoneal; conditions: in vivo; method in brief: as §1
# [13] = test system: Mus musculus; assay: Toxicity in BALB/c mouse assessed as reduction in body weight at 0.5 mg/kg, ip administered twice a week for 3 weeks measured after 72 hrs of last dose; type: organism-based; design: dose 0.5 mg/kg, route intraperitoneal; conditions: in vivo; method in brief: as §1
# [14] = test system: Mus musculus; assay: Toxicity in BALB/c mouse assessed as reduction in body weight at 4.7 mg/kg, ip administered twice a week for 3 weeks measured after 72 hrs of last dose; type: organism-based; design: dose 4.7 mg/kg, route intraperitoneal; conditions: in vivo; method in brief: as §1
# [15] = test system: Mus musculus; assay: Reduction of PTEN mRNA level in BALB/c mouse liver at 66 mg/kg, ip after 72 hrs; type: functional, organism-based; design: dose 66 mg/kg; method in brief: as §2
# [16] = test system: Mus musculus; assay: Toxicity in BALB/c mouse assessed as reduction in body weight at 1.5 mg/kg, ip administered twice a week for 3 weeks measured after 72 hrs of last dose; type: organism-based; design: dose 1.5 mg/kg, route intraperitoneal; conditions: in vivo; method in brief: as §1
# [17] = test system: Mus musculus; assay: Hepatotoxicity in BALB/c mouse assessed as increase in liver ALT level at 0.5 mg/kg, ip administered twice a week for 3 weeks measured after 72 hrs of last dose; type: toxicity, organism-based; design: dose 0.5 mg/kg, route intraperitoneal; conditions: in vivo; method in brief: as §1
# [18] = test system: Mus musculus; assay: Hepatotoxicity in BALB/c mouse assessed as increase in liver ALT level at 4.7 mg/kg, ip administered twice a week for 3 weeks measured after 72 hrs of last dose; type: toxicity, organism-based; design: dose 4.7 mg/kg, route intraperitoneal; conditions: in vivo; method in brief: as §1
# [19] = test system: Mus musculus; assay: Toxicity in BALB/c mouse assessed as increase in liver weight at 1.5 mg/kg, ip administered twice a week for 3 weeks measured after 72 hrs of last dose; type: organism-based; design: dose 1.5 mg/kg, route intraperitoneal; conditions: in vivo; method in brief: as §1
# [20] = test system: Mus musculus; assay: Hepatotoxicity in BALB/c mouse assessed as increase in liver ALT level at 100 mg/kg, ip after 72 hrs; type: toxicity, organism-based; design: dose 100 mg/kg, route intraperitoneal; conditions: in vivo; method in brief: as §2
# [21] = test system: Mus musculus; assay: Toxicity in BALB/c mouse assessed as increase in spleen weight at 15 mg/kg, ip administered twice a week for 3 weeks measured after 72 hrs of last dose; type: organism-based; design: dose 15 mg/kg, route intraperitoneal; conditions: in vivo; method in brief: as §1
# [22] = test system: Mus musculus; assay: Hepatotoxicity in BALB/c mouse assessed as increase in liver ALT level at 15 mg/kg, ip administered twice a week for 3 weeks measured after 72 hrs of last dose; type: toxicity, organism-based; design: dose 15 mg/kg, route intraperitoneal; conditions: in vivo; method in brief: as §1
# [23] = test system: Mus musculus; assay: Toxicity in BALB/c mouse assessed as increase in spleen weight at 1.5 mg/kg, ip administered twice a week for 3 weeks measured after 72 hrs of last dose; type: organism-based; design: dose 1.5 mg/kg, route intraperitoneal; conditions: in vivo; method in brief: as §1
# [24] = test system: Mus musculus; assay: Reduction of PTEN mRNA level in ip dosed BALB/c mouse liver administered twice a week for 3 weeks measured after 72 hrs of last dose; type: functional; method in brief: as §1
# [25] = test system: Mus musculus; assay: Metabolic stability in BALB/c mouse liver assessed as antisense oligonucleotide level at 18 mg/kg; type: ADME, organism-based; design: dose 18 mg/kg; conditions: in vivo
# [26] = test system: bEND; assay: Reduction in mouse PTEN mRNA level expressed in mouse bEND cells; type: functional, cell-based
# Method in brief: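 bEND mouse brain endothelial cells transfected with ASO using lipofectin; PTEN mRNA reduction measured over a dose range; IC50 taken from dose-response curves.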
# [27] = test system: Mus musculus; assay: Reduction of PTEN mRNA level in ip dosed BALB/c mouse liver after 72 hrs; type: functional
compound,measurement,setting,value
Cc1cn([C@@H]2O[C@@]3(COP(O)(=S)O[C@H]4[C@H]5O[C@@H](C)[C@]4(COP(O)(=S)O[C@H]4C[C@H](n6cc(C)c(=O)[nH]c6=O)O[C@@H]4COP(O)(=S)O[C@H]4[C@@H](O)[C@H](n6cnc7c6N=CNC7N)O[C@@H]4COP(O)(=S)O[C@H]4[C@@H](O)[C@H](n6cnc7c(=O)[nH]c(N)nc76)O[C@@H]4COP(O)(=S)O[C@H]4[C@@H](O)[C@H](n6ccc(N)nc6=O)O[C@@H]4COP(O)(=S)O[C@H]4[C@@H](O)[C@H](n6cnc7c(N)ncnc76)O[C@@H]4COP(O)(=S)O[C@H]4[C@@H](O)[C@H](n6ccc(N)nc6=O)O[C@@H]4COP(O)(=S)O[C@H]4[C@@H](O)[C@H](n6cc(C)c(=O)[nH]c6=O)O[C@@H]4COP(O)(=S)O[C@H]4[C@@H](O)[C@H](n6cnc7c(=O)[nH]c(N)nc76)O[C@@H]4COP(O)(=S)O[C@H]4[C@@H](O)[C@H](n6cnc7c(=O)[nH]c(N)nc76)O[C@@H]4COP(O)(=S)O[C@H]4[C@@H](O)[C@H](n6ccc(N)nc6=O)O[C@@H]4COP(O)(=S)O[C@H]4[C@H]6O[C@@H](C)[C@]4(COP(O)(=S)O[C@H]4[C@H]7O[C@@H](C)[C@]4(COP(=O)(O)O)O[C@H]7n4ccc(=O)[nH]c4=O)O[C@H]6n4cc(C)c(N)nc4=O)O[C@H]5n4ccc(=O)[nH]c4=O)[C@H](C)O[C@@H]2[C@@H]3O)c(=O)nc1N (stereo partly drawn),Activity,[1],Non-toxic
same,Activity,[2],Non-toxic
same,Activity,[3],Non-toxic
same,Activity,[4],Active
same,Activity,[5],Active
same,Activity,[5]; route intraperitoneal,>90%
same,Activity,[6],Toxic
same,Activity,[7],Non-toxic
same,Activity,[8],Non-toxic
same,EC50,[9],6.3 µg/g
same,Activity,[10],Active
same,Tm,[11],59.1 °C
same,Activity,[12],Toxic
same,Activity,[13],Toxic
same,Activity,[14],Toxic
same,Activity,[15],Active
same,Activity,[16],Toxic
same,Activity,[17],Toxic
same,Activity,[18],Toxic
same,Activity,[19],Non-toxic
same,Activity,[20],Non-toxic
same,Activity,[21],Non-toxic
same,Activity,[22],Toxic
same,Activity,[23],Non-toxic
same,ED50,[24],2.4 mg/kg
same,Stability,[25],25 µg/g
same,pIC50,[26],8.24
same,ED50,[27],9 mg/kg
